Inconclusive results are not listed.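 Rule for the calls, unless noted: active = RAM network inhibition above 8.4% in each of two replicates, 3 SD over the compound average; inconclusive = above 8.4% inhibition in only one replicate; inactive = 8.4% inhibition or less in each replicate.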
Assays:
[1] = OD615 S. cerevisiae growth inhibition, permissive medium, pilot counter-assay, permissive growth control for S. cerevisiae lifespan shortening project (AID 705;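 active = growth inhibition above 25% in both replicates, a cutoff set 3 SD above the mean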); details: OD615, 24 h, at 10 µM, stronger effect = higher value
Method in brief: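 System: S. cerevisiae with engineered DeaD lifespan system / Measured by: absorbance (optical density) at 615 nm / Read-out: reduction in yeast growth (OD615) / Times: 4 h cell pre-growth, 24 h exposure at 30 °C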

[2] = Restrictive medium S. cerevisiae growth inhibition, OD615, pilot screen of yeast lifespan reduction project, restrictive growth control (AID 706;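 active = growth inhibition above a set limit, 3 SD over mean compound inhibition, in both replicates, cut at about 43% in these data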;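 note: modified DeaD lifespan yeast strain shifted to restrictive glucose medium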); details: OD615, 48 h, at 10 µM, stronger effect = higher value
Method in brief: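 System: Engineered S. cerevisiae DeaD strain | Buffer or medium: Glucose-based CSMM-D restrictive medium | Schedule: 4 h pre-incubation, 48 h exposure at 30 °C | Technique: Optical density at 615 nm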

[3] = viability gain of MRP-1-high H69AR cells under doxorubicin, pilot screen, MRP-1 activator project, CellTiter-Glo, duplicate (AID 807;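 active = viability increase at or above a cutoff of the median across tested compounds plus 3 SD, cut at about 8.5% in these data, passing the limit was not always enough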;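 note: compound pretreatment 18-22 h then 72 h combined with doxorubicin; 0% = doxorubicin alone and 100% = vehicle without doxorubicin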); details: H69AR viability with doxorubicin, CellTiter-Glo luminescence; at 10 µM; stronger effect = higher value
[4] = growth suppression of beta-catenin knockout HCT116, pilot screen, human colon tumor cells (AID 823;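 active = cell viability at or below a set limit in both duplicate runs, the limit being the all-compound median minus 4 SD, cut at about 23% in these data, passing the limit was not always enough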;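 note: 0% = wells killed by 20 µM Hyamine and 100% = untreated DMSO cell wells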); details: CellTiter-Glo, 60 h, at 10 µM, stronger effect = lower value
[5] = growth suppression of PTEN-deleted HCT116, pilot screen, cell-based, HCT116 clonal line, CellTiter-Glo (AID 824;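 active = viability at or below 27.92% in each of two runs, the all-compound median minus 4 SD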;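 note: 0% = 20 µM Hyamine control and 100% = vehicle cell control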); details: 60 h, at 10 µM, stronger effect = lower value
[6] = inhibitors of the yeast RAM network, pilot screen, dse1pr::URA3 reporter, 5-FOA selection (AID 869;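 active = inhibition over a set limit, the all-compound mean plus 3 SD, in both replicate runs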;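 note: 0% = DMSO wells with no growth and 100% = 10 µM 1-NA-PP1 with full growth; RAM network block rescues cells from 5-FOA so hits raise OD615 growth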); details: S. cerevisiae dse1pr::URA3 5-FOA growth, OD615, 2 d; at 10 µM; stronger effect = higher value; strain carries analog-sensitive mutant Cbk1 kinase
[7] = RAM signaling pathway blockade in yeast – S. cerevisiae, Pdr1DBD-CYC8 efflux-inhibited sensitized strain, primary screen (AID 1298);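 note: 0% = DMSO untreated cells without growth and 100% = 10 µM 1-NA-PP1 full growth; higher means more yeast growth rescued from 5-FOA killing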; details: S. cerevisiae cbk1-as DSE1-URA3 strain, 5-FOA growth OD615, 2 d; at 50 µM; stronger effect = higher value

CCOC(=O)CNC(=O)c1c2c(nc3ccccc13)CCCC2
inactive: growth inhibition [1] -6.83% | growth inhibition [2] -1.75% | viability increase [3] -5.37% | viability [4] 95.4% | viability [5] 88.2% | inhibition [6] 2.68% | RAM network inhibition [7] 5.74%

O=C(Nc1sc2c(c1C(=O)NCC1CCCO1)CCCC2)c1cccs1 (configuration not stated)
inactive: growth inhibition [1] -11.2% | growth inhibition [2] 5.31% | viability increase [3] -3.45% | viability [4] 85.9% | viability [5] 86.6% | inhibition [6] 1% | RAM network inhibition [7] 4.75%

COC(=O)c1ccccc1N(Cc1ccccc1)S(C)(=O)=O
inactive: growth inhibition [1] -3.77% | growth inhibition [2] -8.56% | viability increase [3] -4.02% | viability [4] 90.6% | viability [5] 105% | inhibition [6] -0.425% | RAM network inhibition [7] 1.83%

COC(=O)CCSCC(=O)Nc1nnc(C)s1
inactive: growth inhibition [1] 3.46% | growth inhibition [2] -7.57% | viability increase [3] -0.31% | viability [4] 108% | viability [5] 93.1% | inhibition [6] 3.05% | RAM network inhibition [7] 0.66%

O=C(C1CCN(S(=O)(=O)c2cccc3cccnc23)CC1)N1CCN(c2ccc(Cl)cc2)CC1
inactive: growth inhibition [1] -3.56% | growth inhibition [2] 0.215% | viability increase [3] -1.23% | viability [4] 31.1% | viability [5] 38.6% | inhibition [6] 1.4% | RAM network inhibition [7] 4.56%

Oc1c(C(c2ccccc2)N2CCN(Cc3ccccc3)CC2)sc2ncnn12 (configuration not stated)
inactive: growth inhibition [1] -6.68% | growth inhibition [2] -5.08% | viability increase [3] 1.62% | viability [4] 89.7% | viability [5] 84.7% | inhibition [6] 1.79% | RAM network inhibition [7] 0.68%

COc1ccc(NC(=O)c2cc3ccccc3o2)cc1
inactive: growth inhibition [1] -7.97% | growth inhibition [2] 10.6% | viability increase [3] -4.64% | viability [4] 86.6% | viability [5] 75.8% | inhibition [6] 0.89% | RAM network inhibition [7] -1.4%

O=C(CN1CCOc2ccccc21)N1CCC(Cc2ccccc2)CC1
inactive: growth inhibition [1] -3.59% | growth inhibition [2] 21.2% | viability increase [3] -3.42% | viability [4] 88% | viability [5] 95.1% | inhibition [6] 1.46% | RAM network inhibition [7] 8.63%

COc1ccc(-c2nc(CS(=O)CC(=O)NCc3ccco3)c(C)o2)cc1 (configuration not stated)
inactive: growth inhibition [1] -8.38% | growth inhibition [2] 17.3% | viability increase [3] -4.45% | viability [4] 92.5% | viability [5] 100% | inhibition [6] 1.88% | RAM network inhibition [7] 0.58%

CCc1nnc(NC(=O)CSc2nccn2-c2cc(C)cc(C)c2)s1
inactive: growth inhibition [1] 3.21% | growth inhibition [2] 23% | viability increase [3] -6.31% | viability [4] 86.2% | viability [5] 75.8% | inhibition [6] 0.195% | RAM network inhibition [7] -1.37%

COc1cc(N)ccc1Cc1ccc(N)cc1OC
inactive: growth inhibition [1] -5.34% | growth inhibition [2] -2.19% | viability increase [3] -4.54% | viability [4] 85.9% | viability [5] 90.8% | inhibition [6] -0.06% | RAM network inhibition [7] 6.85%

COc1ccccc1NC(=O)Nc1ccc(Br)cn1
inactive: growth inhibition [1] -10.3% | growth inhibition [2] -15.5% | viability increase [3] -2.09% | viability [4] 92.6% | viability [5] 87.7% | inhibition [6] 2.98% | RAM network inhibition [7] 8.69%

Cn1c(Cn2c(=O)sc3ccccc32)nnc1SCc1cccnc1
inactive: growth inhibition [1] -3.75% | growth inhibition [2] 2.86% | viability increase [3] -1.44% | viability [4] 96.6% | viability [5] 97.1% | inhibition [6] 1.83% | RAM network inhibition [7] 5.33%

CS(=O)(=O)c1ccc2nc(NC(=O)c3ccco3)sc2c1
inactive: growth inhibition [1] -16% | growth inhibition [2] -4.42% | viability increase [3] -7.64% | viability [4] 84.9% | viability [5] 81.9% | inhibition [6] 3.1% | RAM network inhibition [7] 4.15%

CCOC(=O)N1CCC(N2CC34C=CC(O3)C(C(=O)Nc3ccc(C(C)C)cc3)C4C2=O)CC1 (configuration not stated)
inactive: growth inhibition [1] 2.48% | growth inhibition [2] -7.2% | viability increase [3] 3.15% | viability [4] 102% | viability [5] 99.6% | inhibition [6] 0.27% | RAM network inhibition [7] -0.37%

COCCNC(=O)CN1C(=O)COc2ccc(Cl)cc21
inactive: growth inhibition [1] -4.28% | growth inhibition [2] 6.35% | viability increase [3] -1.25% | viability [4] 111% | viability [5] 97.9% | inhibition [6] 1.12% | RAM network inhibition [7] 5.23%

O=C(c1oc(=O)c2ccccc2c1-c1ccccc1)N1CCN(C2CCCCC2)CC1
inactive: growth inhibition [1] -7.33% | growth inhibition [2] -0.045% | viability increase [3] -1.86% | viability [4] 95.5% | viability [5] 97.4% | inhibition [6] 1.16% | RAM network inhibition [7] 6.22%

O=C(Nc1sc2c(c1C(=O)O)CCCC2)c1cccs1
inactive: growth inhibition [1] 5.62% | growth inhibition [2] 15.9% | viability increase [3] -1.03% | viability [4] 79.5% | viability [5] 57% | inhibition [6] -1.22% | RAM network inhibition [7] -2.15%

O=C(Nc1nc2c(Cl)ccc(Cl)c2s1)c1ccco1
inactive: growth inhibition [1] -22% | growth inhibition [2] -3.32% | viability increase [3] -6.22% | viability [4] 90.1% | viability [5] 85.2% | inhibition [6] 1.41% | RAM network inhibition [7] 2.84%

Cc1[nH]n(-c2ccccc2)c(=O)c1S(=O)(=O)c1ccccc1
inactive: growth inhibition [1] -0.29% | growth inhibition [2] -3.15% | viability increase [3] 0.62% | viability [4] 102% | viability [5] 98.7% | inhibition [6] 0.08% | RAM network inhibition [7] 2.99%

CCOC(=O)Cn1nc(C)c(-c2ccccc2)c1N
inactive: growth inhibition [1] -23.1% | growth inhibition [2] -5.69% | viability increase [3] -1.41% | viability [4] 97.4% | viability [5] 95.2% | inhibition [6] 1.26% | RAM network inhibition [7] 2.61%

Cn1c(NC(=O)C2CC2)cc(=O)n(C)c1=O
inactive: growth inhibition [1] 0.21% | growth inhibition [2] 1.9% | viability increase [3] -0.62% | viability [4] 99% | viability [5] 104% | inhibition [6] 1.01% | RAM network inhibition [7] -1.84%

Cc1ccsc1-c1nc(CSCC(=O)NCc2ccc3c(c2)OCO3)c(C)o1
inactive: growth inhibition [1] -9.04% | growth inhibition [2] 2.91% | viability increase [3] -0.27% | viability [4] 87.2% | viability [5] 84% | inhibition [6] 0.83% | RAM network inhibition [7] 9.63%

COc1ccc(NC(=O)NCCCN2CCCC2=O)cc1
inactive: growth inhibition [1] -2.73% | growth inhibition [2] 8.62% | viability increase [3] 0.12% | viability [4] 105% | viability [5] 103% | inhibition [6] 0.945% | RAM network inhibition [7] -0.16%

Cc1cc(C)c(S(=O)(=O)N2CCN(CCO)CC2)c(C)c1
inactive: growth inhibition [1] 4.04% | growth inhibition [2] 10.5% | viability increase [3] 0.8% | viability [4] 108% | viability [5] 97.4% | inhibition [6] 1.64% | RAM network inhibition [7] 2.45%

CCOC(=O)C1C(c2cccc(Cl)c2Cl)NC(=O)NC1(O)C(F)(F)F (configuration not stated)
inactive: growth inhibition [1] -5.62% | growth inhibition [2] -7.31% | viability increase [3] -2.19% | viability [4] 94.8% | viability [5] 96.9% | inhibition [6] 1.15% | RAM network inhibition [7] 7.71%

Cc1cc(C)n(C(=O)c2ccc(NC(=O)C3CC3)cc2)n1
inactive: growth inhibition [1] -8.57% | growth inhibition [2] -4.89% | viability increase [3] 1.99% | viability [4] 102% | viability [5] 91.3% | inhibition [6] 1.58% | RAM network inhibition [7] 5.67%

Clc1ccc(-c2nnc(N3CCCC3)nn2)cc1
inactive: growth inhibition [1] -7.18% | growth inhibition [2] 4.79% | viability increase [3] -2.71% | viability [4] 86.6% | viability [5] 92.2% | inhibition [6] 0.995% | RAM network inhibition [7] 0.52%

CCC(C)Nc1nc2c(c(=O)n(C)c(=O)n2C)n1Cc1ccc(Cl)cc1 (configuration not stated)
inactive: growth inhibition [1] -0.995% | growth inhibition [2] -4.79% | viability increase [3] -4.21% | viability [4] 79% | viability [5] 70.6% | inhibition [6] -0.035% | RAM network inhibition [7] 4.57%

O=C(c1ccc(CS(=O)(=O)c2ccc(Br)cc2)o1)N1CCCCCC1
inactive: growth inhibition [1] -9.29% | growth inhibition [2] -18.8% | viability increase [3] -2.25% | viability [4] 87.9% | viability [5] 92.2% | inhibition [6] 0.185% | RAM network inhibition [7] 9.94%

Cn1nnnc1SCC(=O)Nc1ccc(N2CCOCC2)cc1
inactive: growth inhibition [1] -4.58% | growth inhibition [2] 7.83% | viability increase [3] -1.01% | viability [4] 95.8% | viability [5] 97.5% | inhibition [6] 0.97% | RAM network inhibition [7] 0.68%

CNc1oc(-c2ccccc2)nc1C#N
inactive: growth inhibition [1] 1.34% | growth inhibition [2] 21.3% | viability increase [3] 2.14% | viability [4] 101% | viability [5] 102% | inhibition [6] -0.58% | RAM network inhibition [7] 5.84%

CCCCn1c(C(C)NC(=O)CC)nc2ccccc21 (configuration not stated)
inactive: growth inhibition [1] -12.9% | growth inhibition [2] -3.19% | viability increase [3] -3.16% | viability [4] 92.2% | viability [5] 92.7% | inhibition [6] 0.01% | RAM network inhibition [7] -0.63%

CCc1ccc(C2CC(c3ccccc3Cl)Nc3nc(N)nn32)cc1 (configuration not stated)
inactive: growth inhibition [1] 8.37% | growth inhibition [2] 26.1% | viability increase [3] -2.66% | viability [4] 95% | viability [5] 80.7% | inhibition [6] 0.86% | RAM network inhibition [7] 8.56%

O=C1CC(C(=O)N2CCN(c3ccc(F)cc3)CC2)CN1CCc1ccccc1 (configuration not stated)
inactive: growth inhibition [1] -1.65% | growth inhibition [2] 5.89% | viability increase [3] -2.3% | viability [4] 99.2% | viability [5] 92.6% | inhibition [6] -0.23% | RAM network inhibition [7] 1.03%

Cc1ccc2oc(=O)c3cnn(CC(=O)NCCN(C)C)c3c2c1
inactive: growth inhibition [1] -13% | growth inhibition [2] -11.6% | viability increase [3] 0.12% | viability [4] 101% | viability [5] 97.7% | inhibition [6] 0.365% | RAM network inhibition [7] 0.55%

Reference: PubChem BioAssay
